Data reported in ChEMBL document CHEMBL4732044, “Discovery of a promising agent IQZ23 for the treatment of obesity and related metabolic disorders” (Eur J Med Chem, 2020).
Converted amounts (≈) assume the structure as drawn. The source made the active and inactive calls. No cut-off for these calls is given here.

Assays:
3T3-L1 [1] = experiment: Lipid lowering activity in mouse 3T3-L1 cells assessed as reduction in adipogenic cocktail-induced triglyceride levels incubated for 6 days by GPO-POD assay; type: functional, cell-based; conditions: for Activity: dose 1-5 µM, time 6.0 day; for EC50: 3T3-L1, 144 h
Procedure, shortened: (§1)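 Confluent 3T3-L1 cells were treated from day 0 in cocktail (IBMX, dexamethasone, insulin) for 3 days, then re-dosed in insulin medium for 3 more days. For dose–response, concentrations were 0–10 µM (0.01, 0.1, 0.3, 1, 3, 10). On day 6, cells were lysed in 0.2% Triton X-100 and TG was measured by GPO-POD and normalized to BCA protein as % of control. EC50 was fitted from the dose–response. N = 4.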

3T3-L1 [2] = experiment: Lipid lowering activity in mouse 3T3-L1 cells assessed as adipogenic cocktail-induced triglyceride levels at 1 uM incubated for 6 days by GPO-POD assay relative to control; type: functional; conditions: time 6 day; procedure, shortened: as §1
3T3-L1 [3] = experiment: Lipid lowering activity in mouse 3T3-L1 cells assessed as reduction in adipogenic cocktail-induced triglyceride levels at 1 uM incubated for 6 days by GPO-POD assay relative to control; type: functional; design: scale not given: the % may be the effect or the level left; conditions: time 6 day; procedure, shortened: as §1
3T3-L1 [4] = experiment: Lipid lowering activity in mouse 3T3-L1 cells assessed as reduction in adipogenic cocktail-induced triglyceride levels at 1 uM incubated for 6 days by Oil-red O staining based assay; type: functional, cell-based; conditions: time 6.0 day
Procedure, shortened: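 Differentiating 3T3-L1 cells were treated at 1 µM for 6 days, then washed with PBS and fixed in 4% formaldehyde for 1 h. Cells were stained with 0.3% Oil Red O for 30 min at room temperature in the dark and imaged at ×200.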

3T3-L1 [5] = experiment: Cytotoxicity against mouse 3T3-L1 cells assessed as change in LDH releasing level at 5 uM after 6 days by LDH releasing assay; type: cell-based; conditions: 3t3-l1, 144 h, time 6 day
Procedure, shortened: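 Differentiating 3T3-L1 cells were treated at 5 µM for 6 days. Plates were centrifuged and LDH activity in the supernatant was read at 490 nm. Release was expressed as fold = (treated − blank)/(control − blank), with untreated cells as blank and vehicle-differentiated control set to 1.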

3T3-L1 [6] = experiment: Inhibition of mouse 3T3-L1 cells adipocyte differentiation assessed as reduction in adipogenic cocktail-induced C/EBPbeta mRNA expression after 24 hrs by RT-qPCR analysis; type: functional, cell-based; conditions: dose 0.01-1 µM
Procedure, shortened: (§2)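 Confluent 3T3-L1 preadipocytes received differentiation cocktail (0.5 mM IBMX, 100 ng/mL dexamethasone, 2 µg/mL insulin) with compound (0.01–1 µM; metformin 1 mM) for 24 h. mRNA was measured by SYBR Green RT-qPCR (30 cycles), normalized to β-actin, with the differentiated control set to 1. N = 4 independent experiments.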

3T3-L1 [7] = experiment: Inhibition of mouse 3T3-L1 cells adipocyte differentiation assessed as reduction in adipogenic cocktail-induced C/EBPdelta mRNA expression after 24 hrs by RT-qPCR analysis; type: functional, cell-based; conditions: dose 0.01-1 µM; procedure, shortened: as §2
3T3-L1 [8] = experiment: Inhibition of mouse 3T3-L1 cells adipocyte differentiation assessed as reduction in adipogenic cocktail-induced C/EBPalpha mRNA expression after 24 hrs by RT-qPCR analysis; type: functional, cell-based; conditions: dose 0.01-1 µM; procedure, shortened: as §2
3T3-L1 [9] = experiment: Inhibition of mouse 3T3-L1 cells adipocyte differentiation assessed as reduction in adipogenic cocktail-induced PPARgamma mRNA expression after 24 hrs by RT-qPCR analysis; type: functional, cell-based; conditions: dose 0.01-1 µM; procedure, shortened: as §2
3T3-L1 [10] = experiment: Activation of AMPK pathway in adipogenic cocktail-induced mouse 3T3-L1 cells assessed as increase in phosphorylation AMPKalpha at Thr172 residue at 0.01 to 1 uM after 24 hrs by Western blot analysis; type: cell-based; conditions: filed as activator, dose 0.01-1 µM
Procedure, shortened: (§3)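 Confluent 3T3-L1 pre-adipocytes exposed to adipogenic cocktail for 24 h with or without compound (0, 0.01, 0.1, 1 µM); DMSO vehicle. Lysates analysed by SDS-PAGE/Western blot for pAMPKα (Thr-172), normalized to actin, Ctrl set as 1. N = 4 independent experiments.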

[11] = Stability in Sprague-Dawley rat liver microsomes assessed as remaining compound […] up to 60 mins in presence of NADPH by LC-MS/MS analysis; type: ADME, Microsome; conditions: read-out: Stabilty
[12] = Stability in Sprague-Dawley rat liver microsomes assessed as rate constant […] up to 60 mins in presence of NADPH by LC-MS/MS analysis; type: ADME, Microsome
[13] = Half life in Sprague-Dawley rat liver microsomes assessed as rate constant […] up to 60 mins in presence of NADPH by LC-MS/MS analysis; type: ADME, Microsome
[14] = Intrinsic clearance in Sprague-Dawley rat liver microsomes assessed as rate constant […] up to 60 mins in presence of NADPH by LC-MS/MS analysis; type: ADME, Microsome; conditions: read-out: CLH
[15] = Aqueous solubility in PBS buffer at pH 7.4 after 24 hrs; type: physicochemical
3T3-L1 [16] = experiment: Activation of AMPK pathway in mouse 3T3-L1 cells assessed as increase in number of mitochondria copy at 2 uM after 24 hrs by mito-tracker staining based Confocal microscopic method; conditions: filed as activator
Procedure, shortened: (§4)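 3T3-L1 cells grown in DMEM with 10% FBS at 37 °C and 5% CO2. After treatment, cells were stained for 30 min at 37 °C in the dark with 1 µM Mito-Tracker plus Hoechst 33342 (1:1000) and imaged by confocal microscopy (excitation 633 and 405 nm). Mitochondrial copy number was also taken as the mtDNA/nDNA ratio by PCR (cytochrome C versus 18S rRNA).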

3T3-L1 [17] = experiment: Activation of AMPK pathway in mouse 3T3-L1 cells assessed as increase in number of mitochondria copy at 2 uM after 24 hrs in presence of compound C by mito-tracker staining based Confocal microscopic method; procedure, shortened: as §4
3T3-L1 [18] = experiment: Lipid lowering activity in mouse 3T3-L1 cells assessed as reduction in adipogenic cocktail-induced triglyceride levels […] incubated for 6 days by GPO-POD assay relative to control; type: functional; design: scale not given: the % may be the effect or the level left; conditions: time 6 day
3T3-L1 [19] = experiment: Inhibition of mouse 3T3-L1 cells adipocyte differentiation assessed as reduction in adipogenic cocktail-induced C/EBPbeta mRNA expression at 1 mM after 24 hrs by RT-qPCR analysis; type: functional, cell-based; procedure, shortened: as §2
3T3-L1 [20] = experiment: Inhibition of mouse 3T3-L1 cells adipocyte differentiation assessed as reduction in adipogenic cocktail-induced C/EBPdelta mRNA expression at 1 mM after 24 hrs by RT-qPCR analysis; type: functional, cell-based; procedure, shortened: as §2
3T3-L1 [21] = experiment: Inhibition of mouse 3T3-L1 cells adipocyte differentiation assessed as reduction in adipogenic cocktail-induced C/EBPalpha mRNA expression at 1 mM after 24 hrs by RT-qPCR analysis; type: functional, cell-based; procedure, shortened: as §2
3T3-L1 [22] = experiment: Inhibition of mouse 3T3-L1 cells adipocyte differentiation assessed as reduction in adipogenic cocktail-induced PPARgamma mRNA expression at 1 mM after 24 hrs by RT-qPCR analysis; type: functional, cell-based; procedure, shortened: as §2
3T3-L1 [23] = experiment: Activation of AMPK pathway in adipogenic cocktail-induced mouse 3T3-L1 cells assessed as increase in phosphorylation AMPKalpha at Thr172 residue after 24 hrs by Western blot analysis; type: cell-based; conditions: filed as activator; procedure, shortened: as §3
3T3-L1 [24] = experiment: Inhibition of mouse 3T3-L1 cells adipocyte differentiation assessed as reduction in adipogenic cocktail-induced C/EBPalpha protein expression after 24 hrs by Western blot analysis; type: functional, cell-based
Procedure, shortened: (§5)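 3T3-L1 preadipocytes were exposed to adipogenic cocktail with compound (0.3 or 1 µM) and harvested on day 1. Lysates were resolved by SDS-PAGE, immunoblotted (primary antibody overnight at 4 °C, HRP secondary) and quantified by densitometry normalized to actin.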

3T3-L1 [25] = experiment: Inhibition of mouse 3T3-L1 cells adipocyte differentiation assessed as reduction in adipogenic cocktail-induced PPARgamma protein expression after 24 hrs by Western blot analysis; type: functional, cell-based; procedure, shortened: as §5
3T3-L1 [26] = experiment: Inhibition of mouse 3T3-L1 cells adipocyte differentiation assessed as reduction in adipogenic cocktail-induced SREBP-1c protein expression after 24 hrs by Western blot analysis; type: functional, cell-based; procedure, shortened: as §5
3T3-L1 [27] = experiment: Inhibition of mouse 3T3-L1 cells adipocyte differentiation assessed as reduction in adipogenic cocktail-induced SCD1 protein expression after 6 days by Western blot analysis; type: functional, cell-based; conditions: time 6.0 day
Procedure, shortened: (§6)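 3T3-L1 preadipocytes were differentiated with cocktail for 3 days, then insulin medium for 3 days, with compound (0.3 or 1 µM) present throughout. Cells were harvested on day 6 and proteins measured by Western blot, with densitometry normalized to actin.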

3T3-L1 [28] = experiment: Inhibition of mouse 3T3-L1 cells adipocyte differentiation assessed as reduction in adipogenic cocktail-induced FAS protein expression after 6 days by Western blot analysis; type: functional, cell-based; conditions: time 6.0 day; procedure, shortened: as §6
3T3-L1 [29] = experiment: Inhibition of mouse 3T3-L1 cells adipocyte differentiation assessed as reduction in adipogenic cocktail-induced ACC protein expression after 6 days by Western blot analysis; type: functional, cell-based; conditions: time 6.0 day; procedure, shortened: as §6
C2C12 [30] = experiment: Activation of AMPK pathway in mouse C2C12 cells assessed as increase in glucose uptake at 1 mM after 6 hrs by 2-NBDG/Hoechst 33342 staining based Confocal microscopic method; type: cell-based; conditions: filed as activator
Procedure, shortened: (§7)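 C2C12 myoblasts kept in DMEM with 10% FBS and 1% penicillin/streptomycin at 37 °C under 5% CO2.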

C2C12 [31] = experiment: Activation of AMPK pathway in mouse C2C12 cells assessed as increase in glucose uptake at 1 mM after 6 hrs in presence of insulin by 2-NBDG/Hoechst 33342 staining based Confocal microscopic method; type: cell-based; conditions: filed as activator; procedure, shortened: as §7
Mus musculus = experiment: Antiobesity activity in high fat diet-induced obese C57BL/6J mouse model assessed as decrease in body weight at 50 mg/kg, ip administered for every other days for 5 weeks; type: functional; design: scale not given: the % may be the effect or the level left

SMILES	Activity (3T3-L1 [1])	Activity (3T3-L1 [2]) [%]	Activity (3T3-L1 [3])	EC50 (3T3-L1 [1]) [nM]	Activity (3T3-L1 [4])	Activity (3T3-L1 [5])	inhibition (3T3-L1 [6])	inhibition (3T3-L1 [7])	inhibition (3T3-L1 [8])	inhibition (3T3-L1 [9])	Activity (3T3-L1 [10])	remaining at 1 h [11] [%]	k el at 1 h [12] [s⁻¹]	half-life [13] [h]	microsomal CLint [14] [µL/min/mg]	solubility at 24 h [15] [µg/mL]	other results
O=Cc1c(-c2nc(NCCCN3CCCC3)c3ccccc3n2)oc2ccccc12	Dose-dependent effect	88.7	–	–	–	–	–	–	–	–	–	–	–	–	–	–	–
CN(C)CCCNc1nc(-c2c(C=O)c3ccccc3n2Cc2ccccc2)nc2ccccc12	Dose-dependent effect	57.1	–	–	–	–	–	–	–	–	–	–	–	–	–	–	–
COc1ccc2[nH]c(-c3nc(NCCN4CCCC4)c4ccccc4n3)c(C=O)c2c1	Dose-dependent effect	–	>=50%	310	Active	Non-Toxic	Dose-dependent effect	Dose-dependent effect	Dose-dependent effect	Dose-dependent effect	Active	66.6	0.00011	1.75	6.6	56.4 (≈ 136 µM)	–
CN(C)CCCNc1nc(-c2c(C=O)c3ccccc3n2C)nc2ccccc12	Dose-dependent effect	70.4	–	–	–	–	–	–	–	–	–	–	–	–	–	–	–
CCN(CC)CCCCNc1nc(-c2[nH]c3ccc(OC)cc3c2C=O)nc2ccccc12	Dose-dependent effect	–	>=50%	920	Active	Non-Toxic	Dose-dependent effect	Dose-dependent effect	Dose-dependent effect	Dose-dependent effect	Active	84	4.5e-05	4.28	2.7	65.9 (≈ 148 µM)	–
NC(=O)c1ncn([C@@H]2O[C@H](CO)[C@@H](O)[C@H]2O)c1N	–	–	–	–	–	–	–	–	–	–	–	–	–	–	–	–	Activity (3T3-L1 [16]): Active; Activity (3T3-L1 [17]): inactive
O=Cc1c(-c2nc(NCCCN3CCCC3)c3ccccc3n2)[nH]c2ccccc12	Dose-dependent effect	34.9	–	–	–	–	–	–	–	–	–	–	–	–	–	–	–
O=Cc1c(-c2nc(NCCCCN3CCCC3)c3ccccc3n2)[nH]c2ccccc12	Dose-dependent effect	–	>=50%	510	Active	Non-Toxic	Dose-dependent effect	Dose-dependent effect	Dose-dependent effect	Dose-dependent effect	Active	83.9	4.67e-05	4.13	2.8	15.1 (≈ 36.5 µM)	–
CN(C)C(=N)NC(=N)N [METFORMIN]	–	–	–	–	–	–	–	–	–	–	–	–	–	–	–	–	Activity (3T3-L1 [18]): 60.3%; inhibition (3T3-L1 [19]): Active; inhibition (3T3-L1 [20]): Active; inhibition (3T3-L1 [21]): Active; inhibition (3T3-L1 [22]): Active; Activity (3T3-L1 [23]): Active; inhibition (3T3-L1 [24]): Active; inhibition (3T3-L1 [25]): Active; inhibition (3T3-L1 [26]): Active; inhibition (3T3-L1 [27]): Active; inhibition (3T3-L1 [28]): Active; inhibition (3T3-L1 [29]): Active; Activity (C2C12 [30]): Active; Activity (C2C12 [31]): Active
O=Cc1c(-c2nc3ccccc3c(=O)[nH]2)[nH]c2ccccc12	–	–	–	–	–	–	–	–	–	–	–	–	–	–	–	–	Activity (Mus musculus): 14.6%
